IC50 and Ratio IC50 data for 21 compounds are collected here from ChEMBL document CHEMBL4359882, “Synthesis, molecular docking, and QSAR study of bis-sulfonamide derivatives as potential aromatase inhibitors” (Bioorg Med Chem, 2019).

Assay [1] deals with T1, Aromatase (Homo sapiens, UniProt P11511).
T1 sequence (P11511 whole entry): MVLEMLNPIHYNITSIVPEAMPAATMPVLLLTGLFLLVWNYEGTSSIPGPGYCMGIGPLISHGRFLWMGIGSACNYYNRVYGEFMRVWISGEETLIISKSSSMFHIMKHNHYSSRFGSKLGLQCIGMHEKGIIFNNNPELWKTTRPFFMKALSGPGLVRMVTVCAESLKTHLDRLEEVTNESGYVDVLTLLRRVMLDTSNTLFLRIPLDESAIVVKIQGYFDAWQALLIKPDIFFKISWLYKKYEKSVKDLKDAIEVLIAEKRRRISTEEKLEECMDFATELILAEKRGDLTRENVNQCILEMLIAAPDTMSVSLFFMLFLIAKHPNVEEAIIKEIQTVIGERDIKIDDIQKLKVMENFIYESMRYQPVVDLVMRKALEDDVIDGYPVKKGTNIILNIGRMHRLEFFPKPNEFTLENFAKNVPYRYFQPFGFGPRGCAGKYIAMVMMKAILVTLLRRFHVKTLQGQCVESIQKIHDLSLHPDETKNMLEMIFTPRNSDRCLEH
Description: Inhibition of recombinant human aromatase expressed in baculovirus infected insect cells using O-benzyl fluorescein benzyl ester as substrate in presence of NADPH generating system by fluorescence based analysis.

The subject of assay [2] is T47D. The assay is described as follows: Cytotoxicity against human T47D cells assessed as reduction in cell growth measured after 48 hrs by MTT assay. Type of assay: functional, cell-based. The essentials:
(§1)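 T47-D cells kept in RPMI-1640 with 2 mM L-glutamine, insulin, 4.5 g/L glucose and 10% FBS. MRC-5 cells kept in DMEM with 10% FBS. Cells seeded at 10,000-20,000 per well and preincubated 24 h at 37 °C in 5% CO2. Serial dilutions added, then incubated 48 h. MTT for 2-4 h, formazan dissolved in DMSO, read at 550/650 nm. IC50 is the concentration giving 50% growth inhibition.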

Assay [3] relates to MRC5. The assay is described as follows: Cytotoxicity against human MRC5 cells assessed as reduction in cell growth measured after 48 hrs by MTT assay. It counts as cell-based. The settings on record: MRC5, 48 h. In outline: as §1
Background: Tetrazolium dyes change colour on reduction, which living cells bring about.

The species named for assay [4] is Homo sapiens. The assay is described as follows: Selectivity index, ratio of IC50 for human MRC5 cells by MTT assay to IC50 for human recombinant aromatase expressed in baculovirus infected insect cells.
Setting [5] is: Homo sapiens, T47D, 48 h, read-out: IC50.

SMILES strings stand for the structures.

Broadly, the IC50 is the midpoint of a concentration-inhibition curve. In the case of `O=S(=O)(NCc1cccc(CNS(=O)(=O)c2ccc(Cl)cc2)c1)c1ccc(Cl)cc1`, the values for the IC50 in assay [1], in assay [2] (setting [5]) and in assay [3] were 0.05 µM, 37.5 µM and 68.5 µM, respectively. Besides, in assay [4], the Ratio IC50 was found to be 1370.
The like results for `O=S(=O)(Nc1cccc(NS(=O)(=O)c2ccc(Cl)cc2)c1)c1ccc(Cl)cc1` were, in that order, 0.78 µM, 87.2 µM, 63.1 µM and 80.9.
The like results for `CC(=O)c1ccc(S(=O)(=O)NCc2cccc(CNS(=O)(=O)c3ccc(C(C)=O)cc3)c2)cc1` were, in that order, 0.28 µM, greater than 50 µg/mL, greater than 50 µg/mL and greater than 357.
Taken in the same sequence, the figures for `N#Cc1ccc(S(=O)(=O)NCc2cccc(CNS(=O)(=O)c3ccc(C#N)cc3)c2)cc1` were 0.16 µM, 69.3 µM, greater than 50 µg/mL and greater than 670.
Take `S=C(NCc1cccc(CNC(=S)Nc2ccc(Cl)cc2)c1)Nc1ccc(Cl)cc1`: the IC50 in assay [1] worked out at 5.5 µM.
Consider `Cc1cc(C)c(C)c(S(=O)(=O)NCc2cccc(CNS(=O)(=O)c3c(C)c(C)cc(C)c3C)c2)c1C`, for which the 50% inhibitory concentration (IC50) was 3.2 µM in assay [1], 30.9 µM in assay [2] (setting [5]) and 80.9 µM in assay [3]. In addition, the Ratio IC50 in assay [4] stood at 25.3.
`COc1ccc(S(=O)(=O)Nc2cccc(NS(=O)(=O)c3ccc(OC)cc3)c2)cc1`: the results for the half-maximal inhibitory concentration (IC50) in assay [1], in assay [2] (setting [5]) and in assay [3] were 0.53 µM, greater than 50 µg/mL and greater than 50 µg/mL, respectively. In assay [4], the Ratio IC50 was greater than 210.
Take `COc1cccc2c1C(=O)c1c(O)c3c(c(O)c1C2=O)C[C@@](O)(C(=O)CO)C[C@@H]3O[C@H]1C[C@H](N)[C@H](O)[C@H](C)O1` [DOXORUBICIN]: the IC50 in assay [2] (setting [5]) was determined as 0.88 µM; in assay [3] it was 2.19 µM.
For the compound `O=[N+]([O-])c1ccc(S(=O)(=O)NCc2cccc(CNS(=O)(=O)c3ccc([N+](=O)[O-])cc3)c2)cc1`, the figures for the IC50 in assay [1], in assay [2] (setting [5]) and in assay [3] were 0.37 µM, 39.3 µM and greater than 50 µg/mL, respectively. For the same compound, the Ratio IC50 in assay [4] was greater than 267.
For the compound `O=[N+]([O-])c1ccc(NC(=S)NCc2cccc(CNC(=S)Nc3ccc([N+](=O)[O-])cc3)c2)cc1`, in assay [1], the IC50 was found to be 0.8 µM.
On to `Cc1ccc(S(=O)(=O)NCc2cccc(CNS(=O)(=O)c3ccc(C)cc3)c2)cc1`, for which the values for the IC50 in assay [1], in assay [2] (setting [5]) and in assay [3] were 0.13 µM, 43.9 µM and greater than 50 µg/mL, respectively. In addition, in assay [4], the Ratio IC50 is greater than 865.
The like results for `O=S(=O)(NCc1cccc(CNS(=O)(=O)c2ccc3ccccc3c2)c1)c1ccc2ccccc2c1` were, in that order, 0.21 µM, greater than 50 µg/mL, greater than 50 µg/mL and greater than 461.
Taken in the same sequence, the figures for `N#Cc1ccc(S(=O)(=O)NCc2ccc(CNS(=O)(=O)c3ccc(C#N)cc3)cc2)cc1` were 0.66 µM, greater than 50 µg/mL, 92.8 µM and 141.
The like results for `O=[N+]([O-])c1ccccc1S(=O)(=O)NCc1cccc(CNS(=O)(=O)c2ccccc2[N+](=O)[O-])c1` were, in that order, 3.67 µM, 75.4 µM, greater than 50 µg/mL and greater than 26.9.
On to `Nc1cccc(S(=O)(=O)NCc2cccc(CNS(=O)(=O)c3cccc(N)c3)c2)c1`, for which the figures for the half-maximal inhibitory concentration (IC50) in assay [1], in assay [2] (setting [5]) and in assay [3] were 3.3 µM, 90.6 µM and greater than 50 µg/mL, respectively. In assay [4], the Ratio IC50 is greater than 33.9.
The like results for `O=[N+]([O-])c1cccc(S(=O)(=O)NCc2cccc(CNS(=O)(=O)c3cccc([N+](=O)[O-])c3)c2)c1` were, in that order, 2.75 µM, greater than 50 µg/mL, greater than 50 µg/mL and greater than 35.9.
Turning to `O=S(=O)(NCc1cccc(CNS(=O)(=O)c2ccc(F)cc2)c1)c1ccc(F)cc1`, the half-maximal inhibitory concentration (IC50) in assay [1] is 2.19 µM; in assay [2] (t47d), “Nd(Insoluble)”; in assay [3] it was greater than 50 µg/mL. The Ratio IC50 in assay [4] is greater than 50.5.
Regarding `Cc1cc(C)c(C)c(S(=O)(=O)NCc2ccc(CNS(=O)(=O)c3c(C)c(C)cc(C)c3C)cc2)c1C`, the 50% inhibitory concentration (IC50) is greater than 12.5 µM in assay [1], greater than 50 µg/mL in assay [2] (setting [5]) and 16.3 µM in assay [3].
Turning to `O=S(=O)(NCc1cccc(CNS(=O)(=O)c2ccc(Br)cc2)c1)c1ccc(Br)cc1`, the IC50 in assay [1] is 0.06 µM; in assay [2] (t47d), “Nd(Insoluble)”; in assay [3] it was greater than 50 µg/mL. Also, the Ratio IC50 in assay [4] is greater than 1450.
Turning to `COc1ccc(S(=O)(=O)NCc2cccc(CNS(=O)(=O)c3ccc(OC)cc3)c2)cc1`, the values for the 50% inhibitory concentration (IC50) in assay [1], in assay [2] (setting [5]) and in assay [3] were 11.6 µM, 75.3 µM and greater than 50 µg/mL, respectively. Moreover, the Ratio IC50 in assay [4] is greater than 9.04.
The like results for `O=S(=O)(NCc1cccc(CNS(=O)(=O)c2ccc(C(F)(F)F)cc2)c1)c1ccc(C(F)(F)F)cc1` were, in that order, 0.43 µM, 75.4 µM, 74.6 µM and 173.
